High-throughput results: PubChem BioAssay, Broad Institute
GASC1 inh: blocks human GASC-1 (KDM4C) demethylase activity; GST-KDM4C 2-372, H3K9me3 peptide, LANCE TR-FRET; inhibition, % at 12.5 µM; 96,000 tested, 0.15% active; Q9H3R0;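 active = mean replicate inhibition above about 25%, with at least 55% of replicates also reaching it, limit read from the data, passing the limit was not always enough; inconclusive = only one of those two conditions met; inactive = neither condition met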
Target sequence (Q9H3R0 2-372 limits assumed): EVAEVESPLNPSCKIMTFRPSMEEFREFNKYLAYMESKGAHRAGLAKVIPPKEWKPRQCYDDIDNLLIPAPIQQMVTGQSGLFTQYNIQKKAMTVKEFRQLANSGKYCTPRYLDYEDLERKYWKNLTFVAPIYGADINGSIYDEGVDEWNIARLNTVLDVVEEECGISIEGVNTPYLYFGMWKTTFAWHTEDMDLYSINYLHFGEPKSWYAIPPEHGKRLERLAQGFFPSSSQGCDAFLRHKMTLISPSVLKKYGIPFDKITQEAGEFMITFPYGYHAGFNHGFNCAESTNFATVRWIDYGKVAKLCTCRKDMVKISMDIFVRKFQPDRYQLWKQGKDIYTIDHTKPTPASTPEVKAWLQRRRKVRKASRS
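Material: N-terminal GST-fused human GASC-1 (KDM4C) fragment, residues 2-372. Input: 10 nM enzyme. Incubation: enzyme reaction 30 min, then detection 60 min, both room temperature. Doses: one test concentration per compound. Read-out basis: inhibition from TR-FRET ratio decrease. Detection: LANCE TR-FRET, excitation 340 nm, emissions 618 and 671 nm.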
Pf Dd2 inh: P. falciparum Dd2 growth inhibition. SYBR Green, 72 h; active compounds read low. activity change, % at 10 µM. 94,000 tested, 2.3% active. AID 1159554; in the data active = activity change below about -80%; inconclusive = no clear call, values can overlap the other calls
T cruzi growth-1: inhibitors of T. cruzi proliferation; T. cruzi beta-gal in NIH3T3, GalScreen luminescence, 90 h; 77,000 tested, 5.9% active; inhibition, % at 8.34 µM;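 active = mean inhibition above about 93%, with at least 55% of replicates each passing it, limit read from the data, passing the limit was not always enough; inconclusive = only one of those two conditions holds; inactive = neither condition holds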
IDH1 R132H inh: IDH1 R132H (human) inhibition | O75874 | IDH1 R132H reductase, diaphorase/resazurin fluorescence, 60 min | inhibition, % at 10 µM | 70,000 tested, 0.18% active; in the data active = inhibition above about 34%; inconclusive = no clear call, values can overlap the other calls; inactive = below about 11%
Target sequence (O75874 whole entry R132H): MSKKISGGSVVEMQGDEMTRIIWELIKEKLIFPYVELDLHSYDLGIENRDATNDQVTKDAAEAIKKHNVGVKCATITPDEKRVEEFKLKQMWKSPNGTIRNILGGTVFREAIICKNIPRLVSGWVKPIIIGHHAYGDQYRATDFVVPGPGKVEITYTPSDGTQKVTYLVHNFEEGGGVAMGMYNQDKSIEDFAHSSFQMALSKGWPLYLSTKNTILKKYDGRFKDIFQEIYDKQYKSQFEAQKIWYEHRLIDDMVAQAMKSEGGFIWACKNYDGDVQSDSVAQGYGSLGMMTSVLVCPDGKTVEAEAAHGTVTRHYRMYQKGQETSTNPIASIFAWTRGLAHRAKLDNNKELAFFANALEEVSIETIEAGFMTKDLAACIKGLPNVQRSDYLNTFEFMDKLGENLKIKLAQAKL
T cruzi growth-2: Trypanosoma cruzi proliferation inhibition | inhibition, % at 8.35 µM | shares compounds with T cruzi growth-1 | T. cruzi beta-gal in NIH3T3, GalScreen luminescence, 90 h | 5,600 tested, 72% active;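 active = mean replicate inhibition above about 95% and at least 55% of replicates individually reaching it, limit read from the data; inconclusive = only one of the two criteria is met; inactive = neither criterion is met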
T cruzi growth-3: blocks T. cruzi growth in NIH3T3 host cells. shares compounds with T cruzi growth-1. AID 651740. T. cruzi beta-gal in NIH3T3, GalScreen luminescence, 90 h. 5,600 tested, 21% active. inhibition, % at 2.09 µM;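 active = mean inhibition above about 95%, with at least 55% of replicates also reaching it, limit read from the data; inconclusive = meets just one of the two conditions; inactive = meets neither condition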
3T3 cytotox: kills mouse NIH/3T3 fibroblasts; shares compounds with T cruzi growth-1; NIH/3T3 viability, CellTiter-Glo ATP luminescence, 90 h; cytotoxicity (signal decrease), % at 8.35 µM; 5,600 tested, 14% active;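 active = mean signal decrease across replicates above about 35% based on untreated-well scatter, with enough replicates individually passing, limit read from the data; inconclusive = no rule stated though some were filed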
3T3 cytotox 2: cytotoxicity in mouse NIH/3T3 fibroblasts. shares compounds with T cruzi growth-1. NIH/3T3 viability, CellTiter-Glo ATP luminescence, 90 h. inhibition, % at 24.9 µM. 5,600 tested, 56% active. AID 651744;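 active = mean loss of cell viability signal at or above a set limit, and enough replicates individually reaching it; inconclusive = meets only the mean limit or only the replicate share; inactive = meets neither condition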
Large screens that a line does not name were inactive (follow-up assays come after a bar, where shown). Rows were chosen to be rich in hits. Some 5.8% of all compounds tested hit in one or more screens of this group.

COc1ccccc1NC(=O)N1CCCCN2[C@H](CO)[C@H](c3ccc(-c4ccccc4)cc3)[C@H]2C1	T cruzi growth-1 108.1 (no result: GASC1 inh, IDH1 R132H inh) | T cruzi growth-2 108.5 | T cruzi growth-3 inactive | 3T3 cytotox inactive | 3T3 cytotox 2 105.4
CO[C@@H]1CN(C)C(=O)c2ccc(NC(=O)Nc3c(C)noc3C)cc2OC[C@H](C)N(C)C[C@H]1C	none
CCCC#Cc1ccc2c(c1)O[C@@H](CN(C)CCC)[C@H](C)CN([C@@H](C)CO)S2(=O)=O	T cruzi growth-1 99 | T cruzi growth-2 101 | T cruzi growth-3 inactive | 3T3 cytotox 39 | 3T3 cytotox 2 104
COc1cccc(NC(=O)N(C)C[C@H]2Oc3ncc(C#Cc4ccccc4)cc3C(=O)N([C@@H](C)CO)C[C@H]2C)c1	T cruzi growth-1 inconclusive (no result: GASC1 inh, IDH1 R132H inh) | T cruzi growth-2 104.5 | T cruzi growth-3 inactive | 3T3 cytotox inactive | 3T3 cytotox 2 38.3
Cc1noc(C)c1S(=O)(=O)N(C)C[C@H]1OCCCC[C@H](C)Oc2ccc(NC(=O)Nc3ccc4c(c3)OCO4)cc2C(=O)N([C@H](C)CO)C[C@@H]1C	none
O=C(C[C@@H]1C=C[C@H](NC(=O)Nc2ccccc2)[C@@H](CO)O1)NCc1cccc(F)c1	T cruzi growth-1 inconclusive | T cruzi growth-2 inactive | T cruzi growth-3 inactive | 3T3 cytotox inactive | 3T3 cytotox 2 inactive
Cc1ccc(S(=O)(=O)N(C)C[C@@H]2OCCCC[C@@H](C)Oc3ccc(NC(=O)Nc4ccc(F)cc4)cc3C(=O)N([C@@H](C)CO)C[C@@H]2C)cc1	Pf Dd2 inh -85, T cruzi growth-1 107 | T cruzi growth-2 111 | T cruzi growth-3 105 | 3T3 cytotox inactive | 3T3 cytotox 2 47
C[C@H]1CCCCO[C@@H](CN(C)C(=O)Nc2ccc(C(F)(F)F)cc2)[C@@H](C)CN([C@@H](C)CO)C(=O)c2cc(NC(=O)c3ccccc3)ccc2O1	Pf Dd2 inh -84.3, T cruzi growth-1 102.0 (no result: IDH1 R132H inh) | T cruzi growth-2 108.0 | T cruzi growth-3 113.1 | 3T3 cytotox inactive | 3T3 cytotox 2 inactive
C[C@@H]1CCCCO[C@@H](CN(C)C(=O)C2CCCCC2)[C@@H](C)CN([C@H](C)CO)C(=O)c2cc(NC(=O)Nc3ccc(C(F)(F)F)cc3)ccc2O1	T cruzi growth-1 117 (no result: IDH1 R132H inh) | T cruzi growth-2 inactive | T cruzi growth-3 inactive | 3T3 cytotox inactive | 3T3 cytotox 2 26
COc1ccc(S(=O)(=O)Nc2ccc3c(c2)C(=O)N([C@H](C)CO)C[C@H](C)[C@@H](CN(C)C(=O)Nc2ccc(C(F)(F)F)cc2)OCCCC[C@@H](C)O3)cc1	T cruzi growth-1 108 | T cruzi growth-2 99 | T cruzi growth-3 inactive | 3T3 cytotox inactive | 3T3 cytotox 2 inactive
C[C@H](CO)N1C[C@H](C)[C@H](CN(C)C(=O)Cc2ccncc2)Oc2cc(C#Cc3ccccc3F)ccc2S1(=O)=O	none (no result: T cruzi growth-1)
CNC[C@H]1Oc2cc(C#Cc3ccc(OC)cc3)ccc2S(=O)(=O)N([C@H](C)CO)C[C@@H]1C	Pf Dd2 inh -85.7, T cruzi growth-1 109.3 | T cruzi growth-2 98.2 | T cruzi growth-3 inconclusive | 3T3 cytotox 38.6 | 3T3 cytotox 2 105.3
COc1cc([C@@H]2c3cc4c(cc3C(OC3OC5COC(C)OC5C(O)C3O)C3OCC(=O)[C@@H]32)OCO4)cc(OC)c1O (stereo partly specified)	none (no result: GASC1 inh, Pf Dd2 inh, T cruzi growth-1)
CNC[C@H]1Oc2cc(C#Cc3cccc(F)c3)ccc2S(=O)(=O)N([C@@H](C)CO)C[C@@H]1C	none
C[C@@H]1CN([C@H](C)CO)C(=O)c2cc(NC(=O)C3CC3)ccc2O[C@@H]1CN(C)C(=O)Nc1ccc2c(c1)OCO2	none
COc1ccc(C(=O)Oc2c(S(=O)(=O)c3ccccc3)c(C)nn2-c2ccccc2)cc1	none (no result: GASC1 inh, Pf Dd2 inh, T cruzi growth-1)
CO[C@@H]1CN(C)C(=O)c2cc(NS(=O)(=O)c3cccc(F)c3)ccc2OC[C@@H](C)N(Cc2cc(F)ccc2F)C[C@H]1C	T cruzi growth-1 inconclusive | T cruzi growth-2 103 | T cruzi growth-3 inconclusive | 3T3 cytotox inactive | 3T3 cytotox 2 inactive
COCC#Cc1ccc(CC[C@H]2O[C@H]3CC[C@H](CO)O[C@H]3C[C@H]2n2cc(C3CC3)nn2)cc1	none (no result: GASC1 inh, T cruzi growth-1, IDH1 R132H inh)
C[C@@H]1CCCCO[C@@H](CN(C)S(=O)(=O)c2cccs2)[C@@H](C)CN([C@H](C)CO)C(=O)c2cc(NC(=O)CCC(F)(F)F)ccc2O1	none (no result: IDH1 R132H inh)
Cc1noc(C)c1S(=O)(=O)Nc1ccc2c(c1)C(=O)N([C@H](C)CO)C[C@H](C)[C@H](CN(C)Cc1ccc(C(F)(F)F)cc1)OCCCC[C@H](C)O2	T cruzi growth-1 101 (no result: IDH1 R132H inh) | T cruzi growth-2 97 | T cruzi growth-3 105 | 3T3 cytotox inactive | 3T3 cytotox 2 105
O=C(C[C@H]1CC[C@@H](NC(=O)Nc2ccc3c(c2)OCO3)[C@H](CO)O1)NCc1ccc(Cl)cc1	GASC1 inh inconclusive
COCC#Cc1ccc([C@H]2[C@@H](CO)N3CCCCN(Cc4cncnc4)C[C@H]23)cc1	T cruzi growth-1 108.8 (no result: IDH1 R132H inh) | T cruzi growth-2 111.6 | T cruzi growth-3 inactive | 3T3 cytotox inactive | 3T3 cytotox 2 inactive
COC(=O)CCCCCCC(=O)N/N=C/c1cccnc1Cl	none (no result: GASC1 inh, Pf Dd2 inh, T cruzi growth-1)
C[C@@H]1CCCCO[C@H](CN(C)C(=O)C2CCCCC2)[C@@H](C)CN([C@H](C)CO)C(=O)c2cc(NC(=O)NC3CCCCC3)ccc2O1	none
C/C=C/c1ccc([C@H]2[C@@H](C#N)N(c3ncc(CC)s3)[C@@H]2CO)cc1	T cruzi growth-1 99.4 (no result: GASC1 inh, IDH1 R132H inh) | T cruzi growth-2 102.0 | T cruzi growth-3 inactive | 3T3 cytotox inactive | 3T3 cytotox 2 inactive
C[C@@H]1CN([C@H](C)CO)C(=O)Cc2cc(N(C)C)ccc2O[C@H]1CN(C)S(=O)(=O)c1cccs1	none
O=C(Cc1ccncc1)N1CC[C@@H]2[C@H]1c1cc(-c3cccc(F)c3)ccc1N[C@@H]2CO	T cruzi growth-1 118 (no result: IDH1 R132H inh) | T cruzi growth-2 107 | T cruzi growth-3 inactive | 3T3 cytotox inactive | 3T3 cytotox 2 inactive
C/C=C/c1cnc2c(c1)C(=O)N([C@@H](C)CO)C[C@H](C)[C@H](CN(C)Cc1ccccc1F)O2	none (no result: T cruzi growth-1)
O=C(CSc1nc2ccccc2c(=O)[nH]1)Nc1ccc(Br)cc1F	none (no result: GASC1 inh, Pf Dd2 inh, T cruzi growth-1)
C[C@@H]1CCCCO[C@@H](CN(C)C(=O)NC2CCCCC2)[C@H](C)CN([C@H](C)CO)C(=O)c2cc(NC(=O)Nc3ccc4c(c3)OCO4)ccc2O1	T cruzi growth-1 104.7 (no result: IDH1 R132H inh) | T cruzi growth-2 104.7 | T cruzi growth-3 inactive | 3T3 cytotox inactive | 3T3 cytotox 2 inactive
CCCNC(=O)C[C@@H]1CC[C@@H]2[C@H](COC[C@@H](O)CN2Cc2ccccc2F)O1	T cruzi growth-1 110.6 (no result: IDH1 R132H inh) | T cruzi growth-2 inactive | T cruzi growth-3 inactive | 3T3 cytotox inactive | 3T3 cytotox 2 inactive
